Measurements: article PMC10173165 (Journal of Advanced Research, 2022)
Blank lines part the entries; values can stand above or below the molecule they belong to. Ends that are not written are not given here.

Experiments:
[1] = system: NCI-N87 xenograft; assay: NCI-N87 tumor xenograft with IHC; type: in vivo, athymic nude mice
In short: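 Female athymic nude mice (5 weeks old) received 5 × 10^6 NCI-N87 cells s.c. in PBS into the right flank and were randomised at 90–100 mm3 (n = 5/group). Dosing was 4 mg/kg i.v. in DMAC/Tween80/saline (5:10:85), six times at 3-day intervals. Caliper volume (L × W2)/2 was followed to day 28. Paraffin tumour sections were stained for HER2 and Ki-67 (DAB), with IHC score = intensity × fraction (0–300) over 10 fields per sample.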

[2] = Genotoxicity safety assessment
[3] = Intravenous and oral pharmacokinetic profile; type: in vivo, ICR mice; details: male, ICR, mouse, plasma
[4] = molecular target: T1, (His)6-MED23_391–582 / FITC-ELF3_129–145 (Homo sapiens, UniProt Q9ULK4); assay: Fluorescence polarization assay; type: binding; details: negative control
T1 sequence (Q9ULK4 391-582): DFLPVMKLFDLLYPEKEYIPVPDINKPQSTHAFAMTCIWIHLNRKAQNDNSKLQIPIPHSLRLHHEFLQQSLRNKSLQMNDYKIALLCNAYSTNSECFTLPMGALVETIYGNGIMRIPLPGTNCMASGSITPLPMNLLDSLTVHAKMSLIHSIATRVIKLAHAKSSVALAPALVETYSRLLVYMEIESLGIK

[5] = molecular target: T2, (His)6-MED23_(391–582) (human, UniProt Q9ULK4 391-582); assay: fluorescence polarisation
T2 sequence: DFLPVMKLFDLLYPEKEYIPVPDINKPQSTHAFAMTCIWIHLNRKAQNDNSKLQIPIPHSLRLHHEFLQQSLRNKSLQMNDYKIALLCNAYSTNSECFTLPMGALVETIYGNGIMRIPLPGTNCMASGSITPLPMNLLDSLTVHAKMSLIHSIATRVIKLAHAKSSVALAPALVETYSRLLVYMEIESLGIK

[6] = molecular target: T3, Nluc-ELF3^WT (human, UniProt P78545-1 1-371); assay: split reporter
T3 sequence: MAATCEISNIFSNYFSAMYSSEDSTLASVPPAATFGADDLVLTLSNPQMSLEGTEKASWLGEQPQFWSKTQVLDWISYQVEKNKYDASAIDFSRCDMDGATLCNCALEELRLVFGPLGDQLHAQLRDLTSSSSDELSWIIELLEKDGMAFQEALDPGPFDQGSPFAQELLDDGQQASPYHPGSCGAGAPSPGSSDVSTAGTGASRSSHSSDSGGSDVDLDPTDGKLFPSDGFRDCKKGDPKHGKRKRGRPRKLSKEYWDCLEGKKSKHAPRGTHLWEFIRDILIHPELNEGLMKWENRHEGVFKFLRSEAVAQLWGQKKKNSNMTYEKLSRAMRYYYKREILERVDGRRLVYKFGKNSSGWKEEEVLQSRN

[7] = 4 mg/kg IV, compared to untreated control

half-life ([3]; iv): 9.74 ± 2.76 h
bioavailability ([3]; po): 25.1%
half-life ([3]; po): 10.9 ± 11 h
Molecule: CC(=O)N1N=C(c2cccc(O)c2)CC1c1ccc(Cl)cc1 (stereo not drawn) [Compound 15]
Tumor growth ([1]; 4 mg/kg IV every 3 days): significant tumor growth retardation
Decrease in proliferation marker Ki67 (IHC) [1, 7]: 4.5 fold
Reduction of HER2 level in the tumor (IHC) [1, 7]: 1.8 fold
Genotoxicity [2]: no association of genotoxicity

Change of FP signal [4]: made no such changes
Molecule: COc1ccc(C2CC(c3ccccc3O)=NN2C(C)=O)c2ccccc12 (stereo not drawn) [Compound 18]

fold change of luciferase activity relative to control [6]: 4.8 fold
B3: Cluc-MED23_(391-582)^K397A (domain or fragment)
chain: DFLPVMALFDLLYPEKEYIPVPDINKPQSTHAFAMTCIWIHLNRKAQNDNSKLQIPIPHSLRLHHEFLQQSLRNKSLQMNDYKIALLCNAYSTNSECFTLPMGALVETIYGNGIMRIPLPGTNCMASGSITPLPMNLLDSLTVHAKMSLIHSIATRVIKLAHAKSSVALAPALVETYSRLLVYMEIESLGIK

More lines, now with the values behind:

Molecule: TSSSSDELSWIIELLEK (also: FITC label, position not given here) [FITC-labeled ELF3_(129–145) peptide]
binding result [5]: binds

B1: Cluc-MED23_(391-462) (domain or fragment)
chain: DFLPVMKLFDLLYPEKEYIPVPDINKPQSTHAFAMTCIWIHLNRKAQNDNSKLQIPIPHSLRLHHEFLQQSL
fold change of luciferase activity vs control [6]: 6 fold

B2: Cluc-MED23_(391-582)^WT (domain or fragment)
chain: DFLPVMKLFDLLYPEKEYIPVPDINKPQSTHAFAMTCIWIHLNRKAQNDNSKLQIPIPHSLRLHHEFLQQSLRNKSLQMNDYKIALLCNAYSTNSECFTLPMGALVETIYGNGIMRIPLPGTNCMASGSITPLPMNLLDSLTVHAKMSLIHSIATRVIKLAHAKSSVALAPALVETYSRLLVYMEIESLGIK
fold change of luciferase activity relative to control [6]: 5.2 fold
